Each structure is given as a SMILES string.

A short description of the data set: Toxicity liver stage against HepG2, at 10uM. The data set is classed as cell-based. The following applies: human, HepG2-A16-CD81EGFP cells; read-out: INHIBITION
Also on record: test concentration 10 uM, cell line HepG2-A16-CD81EGFP. A digest of the protocol: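 Uninfected HepG2-A16-CD81EGFP cells, 3 × 10^3 per well, 1536-well, plated on prespotted compound at 10 μM final, parasite-free screening media added to match infected plates; puromycin 10 μM positive, DMSO 0.5% negative; run in parallel with 48 h PbLuc assay at 37 °C, 5% CO2; viability by CellTiter-Glo luminescence, normalized to controls.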
`O=C(CCCc1ccccn1)NCC(O)c1ccccc1Cl` (stereo unspecified): the cytotoxicity at 10 µM is -9.08%. For the compound `O=C(c1ccccc1N1CCOCC1)N1CCCC(n2ccnc2)C1` (stereo unspecified), the cytotoxicity at 10 µM was -10.7%. The figure for `CCc1cnc(N2CCC3(CC2)CN(c2cccnc2)C(=O)CO3)nc1` is 7.18%. For `Cc1ccc(CNC(=O)NC2CCC(O)CC2)c(N2CCCC2)c1` (stereo unspecified), the cytotoxicity at 10 µM was -16.4%. For `COc1ccc(-c2noc(C3CC(C(C)C)=NO3)n2)cc1` (stereo unspecified) the value was -6.64%; for `COc1ccc(CN2C[C@H]3CN(C(=O)c4ccno4)CCN3C2=O)cc1`, -4.23%; for `O=C(c1cc(F)cc2[nH]cnc12)N1CCCC1Cn1cccn1` (stereo unspecified), 7.39%. With `COCCN(CCC#N)S(=O)(=O)c1ccc(F)cc1F`, the cytotoxicity at 10 µM was -3.54%. The figure for `CS(=O)(=O)N1CCN(c2ccc3ccc(C(=O)NC4CC4)cn23)CC1` is -0.39%. For `O=C1CCC2(CCCN(C(=O)c3cscn3)C2)CN1CCc1c[nH]cn1` (stereo unspecified) the value was -13%; for `CN(Cc1ccsc1)C(=O)c1cc2c([nH]c1=O)CCCC2=O`, -6.88%; for `COCc1nc(CNC2CCCc3c2cnn3C(C)(C)C)cs1` (stereo unspecified), -1.62%.

Take `CN(C)c1cc(CNC(=O)Nc2ccc(S(C)(=O)=O)nc2)ccn1`: the cytotoxicity at 10 µM came out at 0.71%.

As to `CN(Cc1cccnc1)c1nc(-c2ccccn2)nc2c1CCNCC2`, the cytotoxicity at 10 µM is 3.64%. For `COCCN1CC(C(=O)N(C)Cc2ccc(Cl)s2)CC1=O` (stereo unspecified) the value was 8.69%; for `CC(=O)N1N=C(c2ccccc2)OC1C(=O)NCCOc1ccccc1` (stereo unspecified), -2.86%.

Turning to `Cc1ccoc1C(=O)N1Cc2c(Cn3ccnc3)nn(C)c2C1`, the cytotoxicity at 10 µM is -68.5%. On to `NC(=O)c1ccc(N2CCN(Cc3c(Cl)cncc3Cl)CC2)nc1`, for which the cytotoxicity at 10 µM was 10.6%.

For `Cc1cc(C(F)(F)F)c2c(C3CCN(S(=O)(=O)N(C)C)CC3)noc2n1`, the cytotoxicity at 10 µM stood at 3.63%.

Turning to `C=C(C)CN1CCC(NC(=O)c2scnc2C)CC1`, the cytotoxicity at 10 µM was -6.35%. The figure for `Cn1ccnc1CN(CCO)C(=O)c1cc2ccccc2o1` is 3.42%; for `Cc1ccc(CN2CCCC(c3nnc(CN4CCCC4)n3C)C2)s1` (stereo unspecified) it is 0.9%; for `CC(C)CCn1[nH]c(CNc2ccc(Cl)cc2)nc1=O` it is 1.33%. For `COCC(=O)Nc1ccc2c(c1)C1(CCOCC1)CN2CCF` the value was -99.6%; for `O=c1ccc2c([nH]1)CCC(NS(=O)(=O)C1CC1)C2` (stereo unspecified), 3.66%. The figure for `O=C1NC[C@H]2CN(Cc3nccs3)CCN12` is -4.9%.

On to `CSc1nc2ncc3c(=O)n(CCN4CCCCC4)ccc3n2n1`, for which the cytotoxicity at 10 µM was 5.23%.

For the compound `CCC(O)C1CCN(C(=O)Nc2nc(-c3ccccc3)ns2)CC1` (stereo unspecified), the cytotoxicity at 10 µM was -130%.

For the compound `Cn1c(Cn2ccnc2)nnc1C1CCN(C(=O)c2ccncc2)CC1`, the cytotoxicity at 10 µM is -106%. The figure for `CN(Cc1ccc(F)cc1)C(=O)CN1CCOC(Cn2cncn2)C1` (stereo unspecified) is -4.07%. In the case of `CCn1nc2c(cc1=O)CN(Cc1nc(-c3ccsc3)no1)CC2`, the cytotoxicity at 10 µM is -17.1%. The figure for `CCN(CC)S(=O)(=O)c1ccc(NC(=O)C(C)(C)C)cc1` is 9.22%; for `CCCN1CC2(CCN(c3cc(C4CC4)ncn3)CC2)CC1C(=O)O` (stereo unspecified) it is -9.88%; for `COc1ccc(C[C@H]2CN(C(=O)c3cc(C)no3)CC[C@H]2OC)cc1` it is 6%.

On to `C=C1C(C)(C)[C@@H]2CC[C@]1(C(=O)N1CCC(n3cc(CCO)nn3)CC1)C2`, for which the cytotoxicity at 10 µM was -4.28%.

Turning to `CN1CCC(n2nc(Cc3cccc(Cl)c3)nc2Cn2ccnc2)CC1`, the cytotoxicity at 10 µM amounted to 10.8%. For `Cc1nc(CN2CCC3(CCCN(C(=O)c4cnccn4)C3)C2)cs1` (stereo unspecified) the value was -147%; for `CCNC(=O)[C@@H]1C[C@@H](NC(=O)c2cccn2C)CN1CCCSC`, -122%; for `Cc1noc([C@H]2CC[C@@H]3[C@@H](CCN3S(C)(=O)=O)O2)n1`, -19.3%. The figure for `Cc1cc(C[C@@H]2COC[C@H]2NCc2ccc(C(F)(F)F)cc2)on1` is -18.7%; for `N#CCCN(CCC#N)C(=O)COC1CCCCC1` it is 0.631%; for `CC(NC(=O)Nc1cccnc1N1CCCC1)c1nncn1C` (stereo unspecified) it is -10.1%. The figure for `COCc1cc(N2CCOC(c3ccc(Cl)cc3)C2)ncn1` (stereo unspecified) is 1.92%; for `Cc1nc(C2CCCN2Cc2nnc(Cc3ccccc3)o2)no1` (stereo unspecified) it is -5%. With `CC(C)(C)NC(=O)N1CCCn2nc(C(=O)Nc3ccccc3)cc2C1`, the cytotoxicity at 10 µM stood at 8.88%. The figure for `CCN1C(=O)CCC12CCN(C(=O)c1ccco1)CC2` is -3.66%; for `COCCN1C[C@@H]2[C@@H](OC)CCN(C(=O)Cc3ccccc3)[C@@H]2C1` it is 3.5%. For the compound `Cc1nc2c(c(N3CCC(O)(CN4CCCC4)CC3)n1)CCN(C)CC2`, the cytotoxicity at 10 µM was -2.84%. With `CCS(=O)(=O)NC(CCSC)C(=O)Nc1ccccc1C` (stereo unspecified), the cytotoxicity at 10 µM was 1.06%. For `Cc1ncc(S(=O)(=O)Nc2ccnn2C(C)C)[nH]1` the value was 9.68%; for `F[C@@H]1CN(Cc2ccccc2)C[C@@H]1OCc1nc2ccccc2[nH]1`, 4.61%; for `Cc1nc2[nH]cnc(NCCCN3CCOCC3)c-2n1`, -13.3%. For `Nc1nc(SCc2ccc3c(c2)OCO3)ns1` the value was -0.681%; for `CN1CC2(CCCN(Cc3cccc(Oc4ccccc4)c3)C2)OC1=O` (stereo unspecified), 5.09%.

For the compound `CC(C)CN1CCCn2nc(CNC(=O)CN3CCOC3=O)cc2C1`, the cytotoxicity at 10 µM amounted to 0.541%. The figure for `Cc1cccc(CO[C@@H]2C[C@H]3CN(c4ncccn4)CCN3C2)n1` is 1.39%; for `Cc1nccn1CCCC(=O)N1CCCN(c2cccnn2)CC1` it is -9.35%. For `CCC(=O)N1CCN(C(=O)Nc2ccccc2-c2cccs2)CC1` the value was -3.21%; for `Cc1cc(C)nc(C2CCCN2C(=O)c2cnccn2)n1` (stereo unspecified), 3.74%; for `CCN1CCCN(S(=O)(=O)c2cc3ccccc3o2)CC1`, 3.53%. For `Cc1cnn(CC2CCCN2Cc2nnc(C3CC3)n2C)c1` (stereo unspecified) the value was -12.2%; for `Cc1ccc(-c2n[nH]cc2CNCC2CCN(CC(C)O)CC2)cc1` (stereo unspecified), -16.6%; for `Cc1ccc(C2(O)CCN(C(=O)CCn3ccc(=O)[nH]c3=O)CC2)nc1`, 1.99%. For `Cc1nn(C)cc1-c1ccnc(N(C)Cc2cccs2)n1`, the cytotoxicity at 10 µM came out at 19%. Regarding `CCOCC(O)CN1CCN(C(=O)c2cccc(CC#N)c2)CC1` (stereo unspecified), the cytotoxicity at 10 µM is -16.4%. The figure for `Cc1ccc(-c2ccnc(N(C)CC3CCCO3)n2)c(C)n1` (stereo unspecified) is -2.59%; for `CN(Cc1cc[nH]n1)C(=O)c1ccc2c(c1)nc(N1CC[C@H](O)C1)n2C` it is 4.43%; for `O=C(c1ccc(C2CCCN2C(=O)c2cscn2)s1)N1CCSCC1` (stereo unspecified) it is -4.31%. The figure for `NC(=O)CS(=O)(=O)Cc1ccc(F)cc1` is -3.71%; for `Cc1ccc(CC(=O)N2CCN(C3CCOC3=O)CC2)cc1` (stereo unspecified) it is -18.7%.

As for `COc1cccc(-c2nc(C)c(C(=O)N[C@@H](CC(C)C)C(=O)O)s2)c1`, the cytotoxicity at 10 µM worked out at 4.21%. For the compound `COC(=O)c1ccc(CNC(C)(C)c2ccccc2OC)o1`, the cytotoxicity at 10 µM was -0.651%.

On to `COC(C)(C)c1noc(C2(C#N)CCCCC2)n1`, for which the cytotoxicity at 10 µM was -2.11%. On to `Cc1cc(C(=O)N(C)Cc2ccccc2OCC(C)C)cc(=O)[nH]1`, for which the cytotoxicity at 10 µM is 8.45%. For `CC(C)c1nc(S(=O)(=O)N(C)c2cc(F)ccc2F)c[nH]1` the value was 13.9%; for `COCCc1noc(CN2CCCCC2Cn2cc(C)cn2)n1` (stereo unspecified), -8.54%; for `CCC(O)Cn1cc(C2=CCN(Cc3ccc(OC)cc3)CC2)cn1` (stereo unspecified), -3.94%. With `c1ccc(CCCN2CCN(c3ccc4nncn4n3)CC2)cc1`, the cytotoxicity at 10 µM turned out to be 4.2%.

Regarding `CCOCC1CN(C(=O)N2CCCC2)Cc2cnn(C)c21` (stereo unspecified), the cytotoxicity at 10 µM was -0.96%. For `CN(C)CC(=O)N1CCC2(CC1)CN(Cc1ccccc1)C2` the value was 5.03%. Take `CC(C)Cn1c(=O)[nH]c2cn(-c3ccc(F)cc3)c(=O)n21`: the cytotoxicity at 10 µM came out at 8.2%.

Turning to `O=C1Nc2ccccc2/C1=C1\CCCCCN1`, the cytotoxicity at 10 µM stood at 13.6%.

As for `CCc1nc(CCNC(=O)NC2CC(=O)N(C(C)(C)C)C2)cs1` (stereo unspecified), the cytotoxicity at 10 µM was -1.51%. The figure for `Cc1ccc(-c2nc(CSCCC(=O)NC(N)=O)co2)c(C)c1` is -6.4%.

On to `Cc1nc(CCN)cc(N(C)Cc2nc3ccc(F)cc3[nH]2)n1`, for which the cytotoxicity at 10 µM is -0.581%.

Take `CCCc1cncnc1N1CCCC2(CCC(=O)N(C3CCCC3)C2)C1` (stereo unspecified): the cytotoxicity at 10 µM came to 0.887%. Consider `Cc1cnn(CC2CCCCN2C(=O)c2c(C)noc2C)c1` (stereo unspecified), for which the cytotoxicity at 10 µM was -7.26%. With `CCNC(=O)N(C)C(c1ccccc1)c1ccccn1` (stereo unspecified), the cytotoxicity at 10 µM came to 1.52%.

Take `Cc1cccc(CN2C[C@H]3OC(=O)N(CCCN4CCOCC4)[C@H]3C2)n1`: the cytotoxicity at 10 µM is -6.85%. For `COc1ccc(N(c2ccc(C)cc2)c2ccc(C(=O)O)s2)cc1` the value was -3.75%; for `O=C(CN1C(=O)CCC1=O)N1CCC(S(=O)(=O)Cc2ccco2)CC1`, 3.79%; for `Cc1ccc(NC2CCN(C(=O)c3ccncc3)CC2)nn1`, 8.85%. As for `OCCC1CN(c2nc(-c3cccnc3)nc3c2CCNCC3)CCO1` (stereo unspecified), the cytotoxicity at 10 µM is -2.64%. On to `COc1cc(CNC(C)Cn2cccn2)cc(OC)c1OC` (stereo unspecified), for which the cytotoxicity at 10 µM was -4.23%.

Regarding `COc1c(C)cnc(CN2CCCC(Cn3nc(C)nc3C)C2)c1C` (stereo unspecified), the cytotoxicity at 10 µM turned out to be 2.37%. On to `O=C(O)Cc1nc2nccc(-c3ccc(F)cc3)n2n1`, for which the cytotoxicity at 10 µM was -1.53%.

For the origin of these results see ChEMBL document CHEMBL4513216, “Probing the Open Global Health Chemical Diversity Library for Multistage-Active Starting Points for Next-Generation Antimalarials” (ACS Infect Dis, 2020).
